A short description of experiment [1]: Cytotoxicity against human SEM cells after 72 hrs by MTT assay. The experiment is classed as functional, cell-based. An outline of the steps:
(§1)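 Cells plated at 8 × 10^3 per well, 18 h at 37 °C, 5% CO2, then fresh medium with graded compound concentrations (DMSO ≤0.25%) for 72 h. Jurkat, SEM, HL-60 grown in RPMI-1640; A549, HeLa, HT-29, MCF-7 in DMEM; 10% FBS with penicillin/streptomycin. MTT viability read-out; IC50 vs 0.25% DMSO controls; mean ± SE of at least three independent experiments.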

The subject of experiment [2] is HL-60. Briefly: Cytotoxicity against human HL60 cells after 72 hrs by MTT assay. The experiment is classed as functional, cell-based. As to conditions: HL-60, 72 h.
The test system of experiment [3] is HeLa. Briefly: Cytotoxicity against human HeLa cells after 72 hrs by MTT assay. In kind it is functional, cell-based.
For experiment [4], the system named is A549. Briefly: Cytotoxicity against human A549 cells after 72 hrs by MTT assay. In kind it is functional, cell-based. As to conditions: A549, 72 h.
The test system of experiment [5] is HT-29. Briefly: Cytotoxicity against human HT-29 cells after 72 hrs by MTT assay. As to conditions: HT-29, 72 h. In kind it is functional, cell-based.
Experiment [6] deals with Jurkat. Kind of experiment: Cytotoxicity against human Jurkat cells after 72 hrs by MTT assay. The experiment is classed as functional, cell-based. In short, it runs like this: as §1
The test system of experiment [7] is MCF7. Kind of experiment: Cytotoxicity against human MCF7 cells after 72 hrs by MTT assay. The experiment is classed as functional, cell-based. To be noted: MCF7, 72 h.
The nature of experiment [8]: Antitumor activity against mouse BNL 1ME A.7R.1 cells xenografted in Balb/c mouse assessed as reduction in tumor growth at 5 mg/kg, ip QD for 7 days. In kind it is functional. Details: scale not given: the % may be the effect or the level left. As to conditions: route intraperitoneal. In short, it runs like this: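 Male Balb/c mice, 8 weeks old, given 10^7 syngeneic BNL 1ME A.7R.1 hepatoma cells subcutaneously in the dorsal region in 200 μL PBS. Randomised to groups of five. Dosed intraperitoneally once daily for 7 days at 5 mg/kg in 0.9% NaCl with 5% PEG 400 and 0.5% Tween 80, against vehicle and CA-4P. Tumours measured daily by caliper, V = AB2/2; body weight recorded. Mean ± SEM.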

Experiment [9] can be described thus: Cytotoxicity against human LoVo/DX cells after 72 hrs by MTT assay. The experiment is classed as functional, cell-based. An outline of the steps:
(§2)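 MTT viability test: 8 × 10^3 cells per well settled 18 h at 37 °C, 5% CO2, then given fresh medium with compound (from 10 mM DMSO stocks, final DMSO ≤0.25%) for 72 h. […] CEMVbl-100 is a vinblastine-selected P-gp line; LoVoDoxo is grown in Ham's F12 with 0.1 μg/mL doxorubicin. Resistance index = resistant IC50/parental IC50.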

Experiment [10] has as its system LoVo. Kind of experiment: Resistance index, ratio of IC50 for human LoVo/DX cells to IC50 for human LoVo cells. In kind it is functional. In short, it runs like this: as §2
Experiment [11] concerns LoVo. Briefly: Cytotoxicity against human LoVo cells after 72 hrs by MTT assay. In kind it is functional, cell-based. In short, it runs like this: as §2
Experiment [12] is filed under the species Bos taurus. Briefly: Displacement of [3H]colchicine from bovine brain tubulin at 5 uM after 20 mins by turbidimetric analysis.
Experiment [13] is described as follows: Inhibition of bovine brain tubulin polymerization after 20 mins by turbidimetric analysis. More on the design: species or system Bos taurus. An outline of the steps:
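Bovine brain tubulin (10 μM) preincubated with varying compound concentrations in glutamate buffer at 30 °C, chilled to 0 °C, 0.4 mM GTP added, then warmed to 30 °C in a recording spectrophotometer.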

The species named for experiment [14] is Bos taurus. Kind of experiment: Displacement of [3H]colchicine from bovine brain tubulin at 1 uM after 20 mins by turbidimetric analysis.
The nature of experiment [15]: Cytotoxicity against human A549-T12 cells after 72 hrs by MTT assay. The experiment is classed as functional, cell-based. As to conditions: A549, 72 h. In short, it runs like this: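 Mean ± SE of at least three independent experiments. Resistance ratio = IC50 in resistant line/IC50 in nonresistant line.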
Experiment [16] deals with CCRF-CEM. Kind of experiment: Resistance index, ratio of IC50 for human CEM/VBL100 cells to IC50 for human CEM cells. In kind it is functional. An outline of the steps:
as §2

The subject of experiment [17] is CCRF-CEM. Kind of experiment: Cytotoxicity against human CEM cells after 72 hrs by MTT assay. In kind it is functional, cell-based. In short, it runs like this: as §2
A short description of experiment [18]: Cytotoxicity against human CEM/VBL100 cells after 72 hrs by MTT assay. In kind it is functional, cell-based. To be noted: CEM/VBL100, 72 h. An outline of the steps: as §2

Structures are written as SMILES.

Consider `COC(=O)c1sc2ccc(C)cc2c1Nc1cc(OC)c(OC)c(OC)c1`, for which the IC50 in [1] amounted to 185 nM; in experiment [2], 4720 nM; in experiment [3], 398 nM; in experiment [4] it was 2810 nM; in [5], 299 nM; in experiment [6] it was 727 nM. This compound also registered an IC50 in [7] of 540 nM.

Take `COc1ccc(/C=C\c2cc(OC)c(OC)c(OC)c2)cc1OP(=O)([O-])[O-].[Na+].[Na+]` [FOSBRETABULIN DISODIUM]: the Activity in experiment [8] is listed as 44.5%.

Turning to `COc1cccc2c1C(=O)c1c(O)c3c(c(O)c1C2=O)C[C@@](O)(C(=O)CO)C[C@@H]3O[C@H]1C[C@H](N)[C@H](O)[C@H](C)O1` [DOXORUBICIN], the values for the IC50 in experiment [9] and in experiment [11] were 11300 nM and 95.6 nM, respectively. Also, the “Ratio IC50” value in experiment [10] is 118.

With `CCOC(=O)c1sc2cc(C)ccc2c1Nc1cc(OC)c(OC)c(OC)c1`, the IC50 in experiment [1] was determined as 1.5 nM; in experiment [13], 1100 nM; in [2], 3.9 nM; in experiment [3], 0.38 nM; in experiment [4], 7.2 nM; in experiment [5], 6 nM. Also, the IC50 in experiment [6] was 0.4 nM; in experiment [7], 9 nM. Also, the inhibition in [12] amounted to 89%; in experiment [14], 58%.

Turning to `CCOC(=O)c1sc2ncccc2c1Nc1cc(OC)c(OC)c(OC)c1`, the IC50 stood at 1850 nM in experiment [1]; 6100 nM in [2]; 2100 nM in [3]; 7160 nM in experiment [4]; 2260 nM in experiment [5]; 8450 nM in [6]. The compound also had an IC50 in experiment [7] of 5280 nM.

With `COC(=O)c1sc2c(OC)cccc2c1Nc1cc(OC)c(OC)c(OC)c1`, the IC50 in experiment [1] was 2.3 nM; in experiment [13], 760 nM; in [2] it was 25.6 nM; in experiment [3] it was 3.5 nM; in experiment [4] it was 33 nM; in experiment [5] it was 14.9 nM. For the same compound, the IC50 in experiment [6] was 56.5 nM; in experiment [7], 95 nM. The values for the inhibition in experiment [12] and in experiment [14] were 76% and 54%, respectively.

In experiment [1], `COc1ccc(/C=C\c2cc(OC)c(OC)c(OC)c2)cc1O` [COMBRETASTATIN A4] yielded an IC50 of 5 nM.

Take `CCOC(=O)c1sc2ccccc2c1Nc1cc(OC)c(OC)c(OC)c1`: the IC50 was determined as 1900 nM in experiment [1]; 5490 nM in experiment [2]; 3100 nM in [3]; 8530 nM in experiment [4]; 1610 nM in experiment [5]; 3020 nM in experiment [6]. The IC50 in experiment [7] is 6390 nM.

On to `COC(=O)c1sc2cc(C)ccc2c1Nc1cc(OC)c(OC)c(OC)c1`, for which the IC50 came out at 0.7 nM in experiment [1]; 1200 nM in [13]; 20.5 nM in [2]; 0.31 nM in [3]; 10.8 nM in experiment [4]; 1.9 nM in experiment [5]. The results for the IC50 in [6] and in [7] were 0.6 nM and 1.2 nM, respectively. Moreover, the inhibition amounted to 95% in experiment [12] and 71% in experiment [14].

Regarding `CC(=O)O[C@H]1C(=O)[C@@]2(C)[C@H]([C@H](OC(=O)c3ccccc3)[C@]3(O)C[C@H](OC(=O)[C@H](O)[C@@H](NC(=O)c4ccccc4)c4ccccc4)C(C)=C1C3(C)C)[C@]1(OC(C)=O)CO[C@@H]1C[C@@H]2O` [PACLITAXEL], in experiment [15], the midpoint of inhibition, the IC50, lay at 92.3 nM.

`COC(=O)c1sc2ccccc2c1Nc1cc(OC)c(OC)c(OC)c1`: the IC50 in [1] was 179 nM; in [2] it was 1540 nM; in experiment [3], 427 nM; in [4], 2850 nM; in experiment [5] it was 299 nM; in [6], 490 nM. In addition, inhibition in experiment [7] was half-maximal at 795 nM (IC50).

As for `CCOC(=O)c1sc2cc(OC)ccc2c1Nc1cc(OC)c(OC)c(OC)c1`, the IC50 came to 10.2 nM in [1]; 810 nM in [13]; 31.6 nM in experiment [2]; 0.56 nM in [3]; 8.9 nM in [4]; 3.3 nM in [6]. In experiment [7], this compound had an IC50 of 5.6 nM. Further, the inhibition in experiment [12] stood at 94%; in [14], 77%.

For the compound `CC[C@]1(O)C[C@@H]2CN(CCc3c([nH]c4ccccc34)[C@@](C(=O)OC)(c3cc4c(cc3OC)N(C)[C@H]3[C@@](O)(C(=O)OC)[C@H](OC(C)=O)[C@]5(CC)C=CCN6CC[C@]43[C@@H]65)C2)C1` [VINBLASTINE], the “Ratio IC50” value in experiment [16] is 105. In addition, the IC50 turned out to be 2 nM in experiment [17] and 211 nM in experiment [18].

As to `COC(=O)c1sc2cccc(C)c2c1Nc1cc(OC)c(OC)c(OC)c1`, the IC50 was 2500 nM in [1]; 3380 nM in experiment [2]; 1300 nM in experiment [3]; 4580 nM in experiment [4]; 1020 nM in experiment [5]; 6710 nM in experiment [6]. Besides, in [7], the IC50 was determined as 8190 nM.

With `CCOC(=O)c1sc2cccc(C)c2c1Nc1cc(OC)c(OC)c(OC)c1`, the IC50 worked out at 1930 nM in experiment [1]; 7380 nM in experiment [2]; 2520 nM in experiment [3]; 6250 nM in experiment [4]; 3610 nM in experiment [5]; 5670 nM in [6]. The same compound came in with an IC50 in experiment [7] of 4150 nM.

As for `COC(=O)c1sc2c(C)cccc2c1Nc1cc(OC)c(OC)c(OC)c1`, the IC50 in [1] turned out to be 1630 nM; in [2], 4270 nM; in experiment [3], 1730 nM; in experiment [4], 3930 nM; in experiment [5] it was 552 nM; in experiment [7], 4550 nM.

`COC(=O)c1sc2ncccc2c1Nc1cc(OC)c(OC)c(OC)c1`: the half-inhibitory concentration (IC50) in [1] is 348 nM; in experiment [2] it was 2920 nM; in experiment [4] it was 3850 nM; in experiment [5] it was 542 nM; in experiment [6] it was 1110 nM; in experiment [7], 2640 nM.

The values are drawn from ChEMBL document CHEMBL2331329, “Synthesis and biological evaluation of 2-(alkoxycarbonyl)-3-anilinobenzo[b]thiophenes and thieno[2,3-b]pyridines as new potent anticancer agents” (J Med Chem, 2013).
